# Measured values of several laboratories.
# Each line is one published result; the experiments were not run side by side.
# SIRT3: NAD-dependent protein deacetylase sirtuin-3, mitochondrial (SIRT3, Homo sapiens, UniProt Q9NTG7)
# GABRA1: Gamma-aminobutyric acid receptor subunit alpha-1 (GABRA1, Homo sapiens, UniProt P14867)
# PTGS1: Prostaglandin G/H synthase 1 (PTGS1, Ovis aries, UniProt P05979)
SMILES,target,assay,system,setting,inhibition
CC(C)C1CC(=O)c2cc(Cl)cc(Br)c2O1 (centres unmarked),SIRT3,"enzyme activity, inhibitor, fluorescence",,200 µM,4.4%
O=C(Nc1ccc(S(=O)(=O)N2CCC(Cl)CC2)cc1)c1ccc([N+](=O)[O-])o1,"Androgen receptor (Ar, Rattus norvegicus, UniProt P15207)","ligand displacement, radioligand",,10 µM,8%
O=C(c1ccc(Cl)cc1)N(Cc1ccccc1)C1CCCCC1,GABRA1,cell-free assay,,10 µM,-34.8%
CCCCCC1CC(=O)c2cc(OC)ccc2O1 (centres unmarked),SIRT3,"enzyme activity, inhibitor, fluorescence",,200 µM,9.5%
CN(C)C1CCN(CC#Cc2nn(C3CCCC3)c3nc(NCc4ccccc4)ncc23)C1 (centres unmarked),"Ribosomal protein S6 kinase alpha-3 (RPS6KA3, Homo sapiens, UniProt P51812)","enzyme activity, inhibitor, FRET",,1 µM,2%
O=C1CC(CCNC(=S)NCCCC[C@H](NS(=O)(=O)c2cccc(F)c2)C(=O)N[C@@H](Cc2c[nH]c3ccccc23)C(=O)NC2CCC2)=NO1,SIRT3,"enzyme activity, inhibitor",,10 µM,40%
COc1cc(NC(C)=O)c(Cl)cc1C(=O)Nc1nccs1,"Type-2 angiotensin II receptor (AGTR2, Homo sapiens, UniProt P50052)",cell-free assay,,10 µM,2.7%
O=c1cc(-c2ccccc2)oc2c(Br)cc(Cl)cc12,SIRT3,"enzyme activity, inhibitor, fluorescence",,200 µM,12%
CC(=S)NCCCC[C@H](NC(=O)OCc1ccccc1)C(=O)N[C@@H](Cc1c[nH]c2ccccc12)C(=O)N[C@@H](CC(N)=O)C(N)=O,SIRT3,"enzyme activity, inhibitor",,10 µM,14%
CNc1cc(Oc2cc(C(=O)Nc3cc(N4CCN(C)CC4)cc(C(F)(F)F)c3)ccc2C)ncn1,"STE20-related kinase adapter protein alpha (STRADA, Homo sapiens, UniProt Q7RTN6)","target engagement in cells, inhibitor, chemoproteomics",Huh-7,1 µM,-86.8%
CC(=S)NCCCC[C@H](NC(=O)OCc1ccccc1)C(=O)N[C@@H](Cc1c[nH]c2ccccc12)C(=O)N[C@@H](CCCCN)C(N)=O,SIRT3,"enzyme activity, inhibitor",,10 µM,59%
CCCCCC1CC(=O)c2cc(Br)cc(Br)c2O1 (centres unmarked),SIRT3,"enzyme activity, inhibitor, fluorescence",,200 µM,6.5%
Cc1ncc([N+](=O)[O-])n1C(=NO)c1ccccc1C(F)(F)F,"Fas-activated serine/threonine kinase (Homo sapiens, UniProt Q14296)","enzyme activity, inhibitor",,10 µM,7.77%
C=CN1CCCn2c1nc1c2c(=O)n(C)c(=O)n1C,"Adenosine receptor A2a (Adora2a, Rattus norvegicus, UniProt P30543)","ligand displacement, radioligand",,"25 µM, cell membranes",47%
CCCCCCCCCCCCNC(=S)NCCCC[C@H](NC(=O)OCc1ccccc1)C(=O)N[C@@H](Cc1c[nH]c2ccccc12)C(=O)N[C@@H](CCCNC(=N)N)C(N)=O,SIRT3,"enzyme activity, inhibitor",,10 µM,62%
O=C(NC1CCC1)[C@H](Cc1c[nH]c2ccccc12)NC(=O)[C@H](CCCCNC(=S)NCCn1nn[nH]c1=O)NS(=O)(=O)c1cccc(F)c1,SIRT3,"enzyme activity, inhibitor",,100 µM,10%
COc1ccc2c(c1)C(CC(=O)O)=C/C2=C\c1ccc(-c2ccccc2)cc1,PTGS1,"enzyme activity, inhibitor",,4 µM,49%
CCCCCCCCCCCCNC(=S)NCCCC[C@H](NC(=O)OCc1ccccc1)C(=O)N[C@@H](Cc1c[nH]c2ccccc12)C(=O)N[C@@H](CCNC(=N)N)C(N)=O,SIRT3,"enzyme activity, inhibitor",,10 µM,48%
O=C(Nc1ccc(F)cc1)Nc1cccc(C(=O)Nc2ccc3[nH]ncc3c2)c1,"BDNF/NT-3 growth factors receptor (NTRK2, Homo sapiens, UniProt Q16620)","enzyme activity, inhibitor, FRET",,1 µM,16.8%
C[C@@H](NC(=O)[C@H](CCCCNC(=O)C(F)(F)F)NS(C)(=O)=O)C(=O)N[C@@H](CCCNC(=N)N)C(N)=O,SIRT3,"enzyme activity, inhibitor",,100 µM,10%
Oc1cccc(Nc2nc(-c3ccc(F)cc3F)cs2)c1,GABRA1,cell-free assay,,10 µM,-27.3%
O=c1c(O[C@@H]2O[C@H](CO)[C@@H](O)[C@H](O)[C@H]2O)c(-c2ccc(O)cc2)oc2cc(O[C@@H]3O[C@H](CO)[C@@H](O)[C@H](O)[C@H]3O)cc(O)c12,PTGS1,"enzyme activity, inhibitor, absorbance",,50 µM,62.9%
CCCCCCCCCCCCNC(=S)NCCCC[C@H](NC(=O)OCc1ccccc1)C(=O)N[C@@H](CCCCN)C(=O)N[C@@H](CCCNC(=N)N)C(N)=O,SIRT3,"enzyme activity, inhibitor",,1 µM,54%
O=C(O)Cc1ccccc1OP(=O)(O)O,"Signal transducer and activator of transcription 5A, SH2 (Homo sapiens, UniProt P42229)","ligand displacement, FP",,100 µM,40%
C[C@@H]1O[C@@H](OC[C@H]2O[C@@H](Oc3c(-c4ccc(O)cc4)oc4cc(O)cc(O)c4c3=O)[C@H](O[C@@H]3O[C@H](CO)[C@@H](O)[C@H](O)[C@H]3O)[C@@H](O)[C@@H]2O)[C@H](O)[C@H](O)[C@H]1O,PTGS1,"enzyme activity, inhibitor, absorbance",,50 µM,72.6%
CCCCCC1CC(=O)c2cc(F)cc(F)c2O1 (centres unmarked),SIRT3,"enzyme activity, inhibitor, fluorescence",,200 µM,9.6%
O=c1c(O)c(-c2ccc(O)cc2)oc2cc(O[C@@H]3O[C@H](CO)[C@@H](O)[C@H](O)[C@H]3O)cc(O)c12,PTGS1,"enzyme activity, inhibitor, absorbance",,50 µM,58.8%
CCCCCCCCCCCCCC(=O)NCCCC[C@H](NS(C)(=O)=O)C(=O)N[C@H](C)C(=O)N[C@@H](CCCNC(=N)N)C(N)=O,SIRT3,"enzyme activity, inhibitor",,10 µM,10%
Cc1ccc(S(=O)(=O)n2cc(CCC3CC(=O)c4cc(Cl)cc(Br)c4O3)c3ccccc32)cc1 (centres unmarked),SIRT3,"enzyme activity, inhibitor, fluorescence",,200 µM,13%
Cn1c(CNC(=S)NCCCC[C@H](NS(=O)(=O)c2cccc(F)c2)C(=O)N[C@@H](Cc2c[nH]c3ccccc23)C(=O)NC2CCC2)n[nH]c1=S,SIRT3,"enzyme activity, inhibitor",,30 µM,51%
CCCCCC1CC(=O)c2cc(Cl)ccc2O1 (centres unmarked),SIRT3,"enzyme activity, inhibitor, fluorescence",,200 µM,6%
CCCCCCCCCCCCNC(=S)NCCCC[C@H](NC(=O)OCc1ccccc1)C(=O)N[C@@H](Cc1c[nH]c2ccccc12)C(=O)N[C@@H](CCC(=O)O)C(N)=O,SIRT3,"enzyme activity, inhibitor",,10 µM,21%
COc1ccc(-n2nc(OCCCN3CCCCC3)ccc2=O)cc1,"Transient receptor potential cation channel subfamily V member 1 (TRPV1, Homo sapiens, UniProt Q8NER1)",ligand displacement,,1 µM,44.5%
CCCCCC1CCc2cc(Cl)cc(Br)c2O1 (centres unmarked),SIRT3,"enzyme activity, inhibitor, fluorescence",,200 µM,1.2%
CN1CC(Oc2cnc(C#N)cc2-c2ccn3nc(NC(=O)C4CC4)cc3c2)C1,"Transcription initiation factor TFIID subunit 1-like (TAF1L, Homo sapiens, UniProt Q8IZX4)","enzyme activity, inhibitor",,1 µM,-5%
